For data set [1], the system named is Plasmodium falciparum. The data set is described as follows: Antiplasmodial activity against Plasmodium falciparum NF54 in human erythrocytes by [3H]hypoxanthine uptake. The settings on record: NF54, 72 h. Type of data set: functional, organism-based. The method in brief:
(§1)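 [³H]hypoxanthine incorporation assay, modified. Infected human red cells were exposed to serial drug dilutions for 48 h at 37 °C under reduced O₂ and raised CO₂. [³H]hypoxanthine was then added and incubation continued for 24 h. Cells were harvested on glass-fibre filters and counted by liquid scintillation. IC50 was taken from the sigmoidal inhibition curve. Runs were in duplicate and repeated at least once.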

For the next data set, the system named is Trypanosoma cruzi. In words: Antitrypanosomal activity against galactosidase gene containing Trypanosoma cruzi Tulahuen C2C4 trypomastigotes in rat L6 cells after 4 days. Format: functional, organism-based. The settings on record: Tulahuen C2C4, L6, 96 h. The method in brief: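 L-6 myoblasts were seeded at 2000 cells/well in RPMI 1640 with 10% FBS and 2 mM L-glutamine. After 24 h, 5000 trypomastigotes were added with serial drug dilutions. Plates were kept at 37 °C in 5% CO₂ for 4 days. CPRG/Nonidet substrate was added and colour read at 540 nm after 2–4 h. IC50 was taken from the sigmoidal inhibition curve.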

Data set [2] relates to Trypanosoma brucei rhodesiense. The data set is described as follows: Antitrypanosomal activity against Trypanosoma brucei rhodesiense STIB900 by Alamar blue assay. Type of data set: functional, organism-based. The procedure, abridged:
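Bloodstream parasites were grown in Minimum Essential Medium with 2-mercaptoethanol and 15% heat-inactivated horse serum, with serial drug dilutions, for 72 h at 37 °C in 5% CO₂. Alamar Blue was then added for 2–4 h more, and fluorescence read at excitation 530 nm and emission 590 nm. Signal was expressed as % of control to give IC50.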

For data set [3], the system named is Plasmodium falciparum. The data set is described as follows: Antiplasmodial activity against Plasmodium falciparum K1 in human erythrocytes by [3H]hypoxanthine uptake. The settings on record: K1, 72 h. Type of data set: functional, organism-based. The method in brief: as §1
A further data set relates to Leishmania donovani. The data set is described as follows: Antileishmanial activity against Leishmania donovani MHOM-ET-67/L82 amastigotes in mouse peritoneal macrophages. Type of data set: functional, organism-based. The method in brief: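 Mouse peritoneal macrophages in RPMI 1640 with 10% heat-inactivated FBS were infected after 24 h with amastigotes at 3:1 (parasite:macrophage). Free parasites were removed at 4 h. Drug was added the next day and cells incubated for 96 h at 37 °C in 5% CO₂. Slides were MeOH-fixed and Giemsa-stained, and the infected/noninfected ratio counted microscopically as % of control. IC50 was obtained by linear regression.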

Data set [4] is described as follows: Cytotoxicity against rat L6 cells after 4 days. Format: cell-based. The settings on record: read-out: MIC. The procedure, abridged: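 Uninfected L-6 myoblasts were run in the same format as the T. cruzi assay: RPMI 1640 with 10% FBS and 2 mM L-glutamine, same serial drug dilution, 37 °C, 5% CO₂. The MIC was judged microscopically after 4 days.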
The nature of data set [5]: Cytotoxicity against mouse peritoneal macrophages. Format: cell-based, Macrophage. The settings on record: read-out: MIC.

Converted amounts (≈) assume the structure as drawn. A value given as a limit tells only on which side of the number the result lay.

As a reminder, the IC50 is the point on the concentration scale where inhibition reaches its midpoint. Low values mean greater potency in that assay, high ones weaker potency in that assay. As for `COc1cc(OC)c(-c2ccc(OC)c3c(OC)cc(C)cc23)c2c1C(C)=N[C@@H](C)C2` [ANCISTROEALAINE A], the IC50 came to 4 µg/mL (≈ 9.53 µM) in the data set on Plasmodium falciparum [1]; 2.35 µg/mL (≈ 5.6 µM) with Trypanosoma cruzi; 3.46 µg/mL (≈ 8.25 µM) in data set [2]; 1.2 µg/mL (≈ 2.86 µM) with Plasmodium falciparum [3]; 4.1 µg/mL (≈ 9.77 µM) in the data set with Leishmania donovani. For the same compound, the MCC at 96 h in data set [4] is greater than 90 µg/mL. In addition, the MCC in data set [5] was greater than 30 µg/mL.
Regarding `COc1cc(OC)c2c(c1-c1ccc(O)c3c(OC)cc(C)cc13)C[C@H](C)N[C@H]2C` [ANCISTROEALAINE B], the IC50 in the data set on Plasmodium falciparum [1] stood at 0.79 µg/mL (≈ 1.94 µM); with Trypanosoma cruzi it was 17.6 µg/mL (≈ 43.2 µM); in data set [2] it was 2.03 µg/mL (≈ 4.98 µM); with Plasmodium falciparum [3], 0.52 µg/mL (≈ 1.28 µM); in the data set with Leishmania donovani, 10 µg/mL (≈ 24.5 µM). Also, the MCC at 96 h in data set [4] amounted to 90 µg/mL. For the same compound, the MCC in data set [5] is greater than 30 µg/mL.
As for `O=C(Cn1ccnc1[N+](=O)[O-])NCc1ccccc1` [BENZNIDAZOLE], inhibition in the data set on Trypanosoma cruzi was half-maximal at 0.3 µg/mL (≈ 1.15 µM) (IC50).
Regarding `Nc1nc(N)nc(Nc2ccc([As]3SCC(CO)S3)cc2)n1` (stereo unspecified) [MELARSOPROL], it took 0.0063 µg/mL to reach half-maximal inhibition in data set [2] (IC50).

The values above are taken from ChEMBL document CHEMBL1155616, “Ancistroealaines A and B, two new bioactive naphthylisoquinolines, and related naphthoic acids from Ancistrocladus ealaensis” (J Nat Prod, 2000).
